Assay outcomes deposited in PubChem BioAssay by Johns Hopkins Ion Channel Center.
MrgX1 ag: agonists of human MrgX1 receptor, primary screen, HEK293 cells, Fluo-4 calcium flux. B-score at 10 µM. Fluo-4 calcium fluorescence, agonist mode; active compounds read high. actives 0.44% (n = 310,000);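 active means calcium response B-score plate-corrected fluorescence ratio at least 3 library SD, with starting fluorescence B-score inside 5 SD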
Target sequence (Q96LB2 whole entry, looked up): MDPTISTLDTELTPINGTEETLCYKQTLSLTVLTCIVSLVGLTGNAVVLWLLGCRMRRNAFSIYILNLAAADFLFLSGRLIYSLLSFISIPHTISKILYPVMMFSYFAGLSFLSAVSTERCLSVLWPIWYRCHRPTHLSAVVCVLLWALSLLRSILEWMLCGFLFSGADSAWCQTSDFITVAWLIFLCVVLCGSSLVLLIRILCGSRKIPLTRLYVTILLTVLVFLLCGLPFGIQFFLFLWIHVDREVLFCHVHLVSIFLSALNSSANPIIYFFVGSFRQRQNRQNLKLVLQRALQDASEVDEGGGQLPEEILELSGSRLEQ
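Material: HEK293 cells stably expressing human MrgX1 receptor | Quantity: 15,000 cells per well | Times: Cells plated overnight, dye loaded 0.5 h 37 °C, 0.5 h room temperature | Measured by: Kinetic Fluo-4 NW fluorescence of intracellular calcium | Control set: Positive and negative controls per plate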
MrgX1 PAM: positive allosteric modulators of MrgX1, primary screen, HEK293 cells, Fluo-4 calcium flux; Mas-related G-protein coupled receptor member X1 (Homo sapiens), Q96LB2; FDSS; active compounds read high; B-score at 10 µM; actives 0.63% (n = 310,000); AID 588675, 2011;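 active means plate-corrected calcium response at least 3 library SD above typical, normal starting fluorescence, not activating the receptor alone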;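 further: compound read alongside a low EC10 to EC30 dose of BAM8-22 agonist; peak minus trough fluorescence over baseline measured at the second addition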
MrgX1 antagonist: antagonists of human MrgX1 receptor, primary screen, HEK293 cells, Fluo-4 calcium flux | AID 588676, 2011 | actives 1.3% (n = 310,000) | BAM8-22 antagonism; active compounds read low | B-score at 10 µM;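 active means calcium-response B-score plate-corrected more than 3 library SD below zero, starting fluorescence within 5 deviations, no agonist response on first addition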;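 further: peak minus trough fluorescence over baseline after final BAM8-22 challenge near maximal dose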
RGS4 inh: RGS4 inhibitors, primary screen, cell-based, HEK293 M3R inducible RGS4, calcium flux | AID 463165, 2010 | actives 0.45% (n = 310,000) | B-score at 10 µM | Regulator of G-protein signaling 4 (Homo sapiens), P49798 | Fluo-4 calcium flux; active compounds read high; triggered by carbachol at its EC20;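 active means B-score, a plate-corrected calcium signal, over three deviations above library mean, with baseline fluorescence within five deviations of library mean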;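 further: RGS4 expression induced by doxycycline in cells with stable M3 receptor; B-score is computed from the integrated fluorescence ratio over baseline after carbachol; higher B-score means a larger calcium signal and so more RGS4 inhibition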
Target sequence (P49798 whole entry, looked up): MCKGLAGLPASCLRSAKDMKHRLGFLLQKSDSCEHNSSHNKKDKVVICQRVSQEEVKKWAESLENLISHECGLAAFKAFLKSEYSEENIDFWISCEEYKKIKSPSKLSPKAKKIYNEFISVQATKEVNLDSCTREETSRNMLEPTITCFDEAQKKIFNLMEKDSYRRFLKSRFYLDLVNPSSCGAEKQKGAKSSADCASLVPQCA
RGS4 pot: RGS4 potentiators or activators, primary screen, cell-based, HEK293 M3R inducible RGS4, calcium flux; carbachol calcium flux Fluo4; active compounds read low; B-score at 10 µM; actives 0.92% (n = 310,000); AID 463111, 2010;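 active means B-score of the integrated calcium signal more than 4 SD below the library mean, with starting fluorescence not abnormally high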;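 further: negative B-score means reduced calcium response which marks RGS4 activation or potentiation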
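Reagent: ECmax carbachol challenge; Test system: M3R-expressing HEK293 line, RGS4 induced by doxycycline; Schedule: overnight RGS4 induction, 30 min dye load 37 °C, 20 min compound RT; Detection: calcium dye Fluo4 fluorescence; Read-out: Agonist-evoked peak-minus-minimum fluorescence over baseline, integrated ratio, B score.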
Active calls of the source: *; i = inactive; . = not tested or not shown. Shown are actives, neighbours in structure and some others; about 3.5% of the full set was active somewhere.

SMILES	MrgX1 ag	MrgX1 PAM	MrgX1 antagonist	RGS4 inh	RGS4 pot
COc1ccc(NC(=O)COC(=O)C2CCN(S(=O)(=O)c3cccs3)CC2)cc1	i	i	i	i	i
c1ccc(Sc2ccccc2CN2CCCC2)cc1	i	i	i	i	-7.4*
CC(=O)Nc1sc(NC(=O)c2ccco2)nc1-c1cccs1	i	i	i	i	i
C#CCOCCOCCOCCNc1nc(N2CCN(C(=O)CCCCCCCCCCNC(=O)[C@H](CCCCN)n3cc(C)nn3)CC2)nc(N2CCN(C(=O)CCCCCCCCCCNC(=O)[C@@H]([C@H](C)O)n3cc(C)nn3)CC2)n1	i	i	i	.	.
Cc1[nH]n(-c2ccccc2)c(=O)c1C=Nc1cnc2ccccc2c1	i	i	i	i	i
CCCc1ncc(C(O)c2cccc3ccccc23)n1C (stereo not drawn)	i	i	i	i	i
COCCNC(=O)CN1C(=O)NC2(CCCc3ccccc32)C1=O (stereo not drawn)	i	i	i	i	i
CSc1cccc(CN2CCCC(C(=O)Nc3cccc(-n4cccn4)c3)C2)c1 (stereo not drawn)	i	i	i	i	-7.3*
Cc1oc(C)c2c(=O)ccc3c(c12)OC(N)=C(C#N)C3c1ccccc1Cl (stereo not drawn)	i	i	i	i	i
NC(=O)C1CCN(C2=C(Cl)C(=O)c3ccccc3C2=O)CC1	30*	i	i	i	i
COc1cc(/C=C2\SC(=S)N(NC(=O)c3ccccc3O)C2=O)ccc1O	40*	i	i	i	i
CCOC(=O)c1sc(=NC(=O)c2ccccc2)n(C)c1C	i	i	i	i	i
COc1ccc(NC(=O)C/C(C)=N/NC(=O)C(=O)NC2CCCCC2)c(OC)c1	i	9.2*	i	i	i
CN1CCN(C(=O)/C=C/c2ccc([N+](=O)[O-])o2)CC1	.	.	.	i	i
Cc1onc(-c2ccc(Cl)cc2Cl)c1-c1csc(COc2ccccc2)n1	i	i	i	i	-7.3*
O=C1NC(Nc2nccs2)(C(F)(F)F)C(=O)N1CCc1ccccc1 (stereo not drawn)	i	i	i	i	i
O=C1CC(c2ccco2)CC(O)=C1C=NCC1CCNCC1 (stereo not drawn)	i	i	i	i	-7.8*
CCc1nnc(NC(=O)CSc2nnc3nc(C)cc(C)n23)s1	i	i	i	i	i
O=C(O)Cc1ccc2c(c1)N(S(=O)(=O)c1cccs1)CC(C(=O)O)O2 (stereo not drawn)	i	i	i	i	i
COc1cc2c(cc1OC)-c1cc(NC3CCCC3)nc(=O)n1CC2	i	i	i	i	i
C#CCOCCOCCOCCNc1nc(N2CCN(C(=O)CCCCCCCCCCNC(=O)[C@H](CCCCN)n3cc(C[C@@H](C)CC)nn3)CC2)nc(N2CCN(C(=O)CCCCCCCCCCNC(=O)[C@@H]([C@H](C)O)n3cc(C)nn3)CC2)n1	i	6.9*	i	.	.
O=C(Nc1cccc(-c2ccc(N3CCOCC3)nn2)c1)c1ccc(F)cc1F	i	i	i	i	i
CCCn1c(N2CCN(Cc3ccc(Cl)cc3)CC2)nc2ccccc21	30*	i	i	i	i
COC(=O)c1cc(C(=O)OC)cc(N2C(=O)CC(Sc3nc(C)cc(C)n3)C2=O)c1 (stereo not drawn)	i	i	i	i	i
COc1cc(NC(C)CCCN)c2ncccc2c1Oc1ccccc1 (stereo not drawn)	i	i	i	i	i
SMILES	MrgX1 ag	MrgX1 PAM	MrgX1 antagonist	RGS4 inh	RGS4 pot
N#CCn1c(C2CCCCC2)nc2ccccc2c1=O	i	i	i	i	i
O=C(CSc1ccccn1)Nc1nonc1[N+](=O)[O-]	38*	i	i	i	i
CCCCN1C(=O)C(=O)N(CC(=O)Nc2ccccc2C(=O)OCC)C1=O	i	i	i	i	i
COc1ccc(C)cc1Nc1nc(N)c2cc(OC)c(OC)cc2n1	i	i	-4.5*	i	i
O=C(NCCCN1CCN(Cc2ccccc2)CC1)c1nnc(Cc2c(F)cccc2Cl)o1	i	i	-4.7*	i	i
COc1ccc(C(=O)CN2C(=O)NC3(CCCc4ccccc43)C2=O)cc1 (stereo not drawn)	i	i	i	i	-7.5*
CC1CCC(C(C)C)C(OC(=O)CSc2nc(N)cc(=O)[nH]2)C1 (stereo not drawn)	i	i	i	i	i
COc1ccc(NC(=O)CSc2nnnn2Cc2ccccc2)cc1	i	i	i	i	i
Cc1ccc(C)c2sc(N3CCN(C(=O)c4ccc([N+](=O)[O-])o4)CC3)nc12	i	i	-7.5*	i	i
Cc1ccc(CN2C(=O)C(C)Nc3ncnc(N4CCN(c5ccccn5)CC4)c32)cc1 (stereo not drawn)	i	i	i	i	i
Cc1cc(C)c2nc(N3CCC(C(=O)NCCCN4CC(C)CC(C)C4)CC3)sc2c1 (stereo not drawn)	i	i	i	i	-10*
N#C/C(C(N)=O)=c1/ccc2c(c1)N1C3=C(CCCC3)CC3CCCCC31N=2 (stereo not drawn)	i	i	i	i	-8.8*
CC1(C)[C@@H](O)CC[C@]2(C)C3C(O)C=C4[C@H]5C[C@@](C)(C(=O)O)CC[C@]5(C)CC[C@]4(C)[C@]3(C)CC[C@@H]12 (stereo partly drawn)	29*	i	i	i	i
NS(=O)(=O)c1ccc(Nc2c([N+](=O)[O-])cncc2[N+](=O)[O-])cc1	35*	i	i	i	i
COc1cc(/C=C2\C(=N)N3N=C(S(C)(=O)=O)SC3=NC2=O)ccc1OC(=O)c1cccs1	i	8.2*	i	i	i
CC(C)c1[nH]nc2c1C(Cc1ccccc1)C(C#N)=C(N)O2 (stereo not drawn)	i	i	i	i	-7.6*
CN(C)c1ccc(/C=C/c2nc3ccccc3c(=O)n2CCO)cc1	32*	i	i	i	i
CSc1nc2ccc(NS(=O)(=O)c3cccc(Cl)c3Cl)cc2s1	i	i	i	i	i
CC(C)C(=O)NC(=S)Nc1ccc(S(=O)(=O)NC2CCCCC2)cc1	i	i	i	i	i
O=C(N/N=C/c1ccc(O)cc1)c1ccc(COc2cc(Cl)ccc2Cl)o1	i	i	-5.2*	i	i
COc1ccc(Cl)cc1NC(=O)C1COc2ccccc2O1 (stereo not drawn)	i	i	i	i	i
C=C[C@@]1(C)CC(=O)[C@]2(O)[C@@]3(C)[C@@H](O)CCC(C)(C)[C@@H]3[C@H](O)[C@H](OC(C)=O)[C@@]2(C)O1	i	10*	i	i	i
Cc1ccc(C(=O)N/C(=C/c2ccc(-c3ccc([N+](=O)[O-])cc3)o2)C(=O)NCCCN(C)C)cc1	45*	i	i	i	i
